The source of these data is ChEMBL document CHEMBL1129249, “Synthesis and activity of a novel series of 3-biarylquinuclidine squalene synthase inhibitors” (J Med Chem, 1996).

SMILES strings stand for the structures.

For the first test, the system named is Rattus norvegicus. As to the kind of experiment: Inhibition of cholesterol biosynthesis from mevolanate after oral dosing to rat. The class given is functional. In short, it runs like this: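 Rats were dosed orally, and cholesterol synthesis from mevalonate was then measured. ED50 (mg/kg) was derived from dose–response data and reported with 95% confidence limits.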
As usually defined, the ED50 is the dose that gives a 50% effect, or the effect in half of the subjects. Low values mean an effect at a small dose, high ones a need for a large dose. The molecule `OC1(c2ccc(-c3ccncc3)cc2)CN2CCC1CC2` (stereo unspecified) came in with an ED50 of 2.7 mg/kg.

In the next test the target is T1, Squalene synthase (Rattus norvegicus, UniProt Q02769).
T1 sequence (Q02769 whole entry): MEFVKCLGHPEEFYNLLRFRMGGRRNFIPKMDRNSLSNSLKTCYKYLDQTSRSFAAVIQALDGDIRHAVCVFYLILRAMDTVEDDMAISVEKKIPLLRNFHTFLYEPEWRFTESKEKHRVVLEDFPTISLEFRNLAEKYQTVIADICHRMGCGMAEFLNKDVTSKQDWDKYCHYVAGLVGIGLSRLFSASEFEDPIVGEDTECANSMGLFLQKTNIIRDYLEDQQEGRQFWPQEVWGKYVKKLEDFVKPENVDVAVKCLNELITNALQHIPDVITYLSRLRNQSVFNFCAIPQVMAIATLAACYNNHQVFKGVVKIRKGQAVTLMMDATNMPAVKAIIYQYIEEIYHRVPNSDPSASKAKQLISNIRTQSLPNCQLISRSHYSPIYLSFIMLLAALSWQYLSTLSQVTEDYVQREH
As to the kind of experiment: In vitro inhibition against rat microsomal squalene synthase (SS). In short, it runs like this: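 Squalene synthase came from rat microsomes. Inhibition was tested in phosphate buffer. IC50 values are from duplicate determinations (n = 2).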
By IC50 is commonly meant the point on the concentration scale where inhibition reaches its midpoint. For `OC1(c2ccc(-c3cnc4ccccc4c3)cc2)CN2CCC1CC2` (stereo unspecified), the concentration for half-maximal inhibition (IC50) was 200 nM. This counts as sub-micromolar.

Consider `C1=C(c2ccc(-c3ccccc3)cc2)C2CCN1CC2`, for which the IC50 is 18 nM. Against the preceding molecule, the IC50 is about 11-fold lower. As for `OC1(c2ccc(-c3cccs3)s2)CN2CCC1CC2` (stereo unspecified), the half-inhibitory concentration (IC50) was more than 2500 nM. Molecule `OC1(c2ccc(-c3nc4ccccc4s3)cc2)CN2CCC1CC2` (stereo unspecified) had an IC50 of 6 nM. This counts as single-digit nanomolar. For `OC1(c2ccc(-c3ccncc3)cc2)CN2CCC1CC2` (stereo unspecified), the IC50 turned out to be 161 nM. Same read-out and setting: to `OC1(c2ccc(-c3ccc(F)cc3)cc2)CN2CCC1CC2` (stereo unspecified) belongs 18 nM; to `CC(C)=CCC/C(C)=C/CC/C(C)=C/COC1CN2CCC1CC2` (stereo unspecified), 70 nM; to `Oc1ccc(-c2ccc(C3(O)CN4CCC3CC4)cc2)cc1` (stereo unspecified), 132 nM.

For `[O-][S+](CC1(O)CN2CCC1CC2)c1ccc(-c2ccccc2)cc1` (stereo unspecified), the IC50 is more than 2500 nM. `OC1(COc2ccc(-c3ccccc3)cc2)CN2CCC1CC2` (stereo unspecified) yielded an IC50 of 13 nM. On the same count and under the same terms, to `OC1(c2ccc(C3OCCCO3)cc2)CN2CCC1CC2` (stereo unspecified) belongs more than 2500 nM; to `COC1(c2ccc(-c3ccccc3)cc2)CN2CCC1CC2` (stereo unspecified), more than 2500 nM; to `OC1(c2ccccc2)CN2CCC1CC2` (stereo unspecified), more than 2500 nM. Still for that read-out and setting: to `O=S(=O)(NC1CN2CCC1CC2)c1ccc(-c2ccccc2)cc1` (stereo unspecified) belongs more than 2500 nM; to `OC1(c2ccc(-c3nccs3)cc2)CN2CCC1CC2` (stereo unspecified), 30 nM; to `OC1(c2ccc(-c3ccccn3)cc2)CN2CCC1CC2` (stereo unspecified), 240 nM. The same measure, in the same setting: to `OC1(c2ccc(C3CCCCC3)cc2)CN2CCC1CC2` (stereo unspecified) belongs 190 nM; to `OC1(C#Cc2ccc(-c3ccccc3)cc2)CN2CCC1CC2` (stereo unspecified), 3 nM. Regarding `C(=C/C1CN2CCC1CC2)/c1ccc(-c2ccccc2)cc1` (stereo unspecified), 580 nM corresponded to half-maximal inhibition (IC50). For `c1ccc(-c2ccc(C3CN4CCC3CC4)cc2)cc1` (stereo unspecified), the midpoint of inhibition, the IC50, lay at 11 nM. This IC50 is about 53-fold lower than that of the molecule before. On the same count and under the same terms, for `OC1(CSc2ccc(-c3ccccc3)cc2)CN2CCC1CC2` (stereo unspecified) the value was 8 nM; for `OC1(c2cnc(-c3ccccc3)s2)CN2CCC1CC2` (stereo unspecified), 60 nM. In turn, `O=C(NC1CN2CCC1CC2)c1ccc(-c2ccccc2)cc1` (stereo unspecified) showed an IC50 of 1200 nM. Against the preceding molecule, the IC50 is about 20-fold higher. Turning to `OC1(CCc2ccc(-c3ccccc3)cc2)CN2CCC1CC2` (stereo unspecified), the IC50 is 7 nM.

Molecule `OC1(c2ccc(-c3cccnc3)cc2)CN2CCC1CC2` (stereo unspecified) displayed an IC50 of 270 nM. Still for that read-out and setting: to `c1ccc(-c2ccc(CCC3CN4CCC3CC4)cc2)cc1` (stereo unspecified) belongs 5 nM; to `OC1(c2cccc(-c3ccccc3)c2)CN2CCC1CC2` (stereo unspecified), 60 nM; to `C(=C\C1CN2CCC1CC2)/c1ccc(-c2ccccc2)cc1` (stereo unspecified), 4 nM.

Consider `OC1(c2ccc(-c3ccc(-c4ccccc4)cc3)cc2)CN2CCC1CC2` (stereo unspecified), for which 370 nM corresponded to half-maximal inhibition (IC50). Still for that read-out and setting: to `OC1(c2ccc(-c3cccs3)cc2)CN2CCC1CC2` (stereo unspecified) belongs 40 nM; to `CC(C)=CCC/C(C)=C/CC/C(C)=C/COCC1(O)CN2CCC1CC2` (stereo unspecified), 60 nM; to `O=S(=O)(c1ccc(-c2ccccc2)cc1)C1CN2CCC1CC2` (stereo unspecified), more than 2500 nM.

With `O=S(=O)(CC1(O)CN2CCC1CC2)c1ccc(-c2ccccc2)cc1` (stereo unspecified), the IC50 was more than 2500 nM. The same measure, in the same setting: for `c1ccc(-c2ccc(CC3CN4CCC3CC4)cc2)cc1` (stereo unspecified) the value was 27 nM; for `OC1(c2ccc(-c3ncccn3)cc2)CN2CCC1CC2` (stereo unspecified), 30 nM; for `OC1(c2ccc(-c3ccccc3)cc2)CN2CCC1CC2` (stereo in doubt; 2), 16 nM. The same measure, in the same setting: for `OC1(c2ccc(-c3ccccc3)cc2)CN2CCC1CC2` (stereo in doubt; 2a(+)) the value was 7 nM; for `OC1(c2ccc(-c3ccccc3)cc2)CN2CCC1CC2` (stereo in doubt; 2a(-)), 121 nM.

`OC(c1ccc(-c2ccccc2)cc1)C1CN2CCC1CC2` (stereo in doubt; 32) returned an IC50 of 2500 nM.

Molecule `OC(c1ccc(-c2ccccc2)cc1)C1CN2CCC1CC2` (stereo in doubt; 33) yielded an IC50 of 2500 nM.
